Assay: Toxicity liver stage against HepG2, at 10uM
Assay type: cell-based
Set-up: test concentration 10 uM, cell line HepG2-A16-CD81EGFP
Settings: human, HepG2-A16-CD81EGFP cells; read-out: INHIBITION
How it was run: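 Uninfected HepG2-A16-CD81EGFP cells, 3 × 10^3 per well, 1536-well, plated on prespotted compound at 10 μM final, parasite-free screening media added to match infected plates; puromycin 10 μM positive, DMSO 0.5% negative; run in parallel with 48 h PbLuc assay at 37 °C, 5% CO2; viability by CellTiter-Glo luminescence, normalized to controls.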

Row | SMILES | cytotoxicity at 10 µM [%]
1 | CC(=O)c1ccc(Nc2nc(N)nc3c2nc(C)n3C)cc1 | -8.23
2 | N#Cc1cnn(C(=O)COc2ccccc2F)c1N | 2.92
3 | CC1CCN(C(=O)CCN2Cc3ccccc3C[C@H]2C(N)=O)C1 (some centres undefined) | -3.11
4 | COC(=O)C1CN(Cc2ccn(-c3ccc(F)cc3)n2)CCO1 (centres undefined) | -8.51
5 | Cc1noc(CCCC(=O)N2CCNC(=O)C2)n1 | -4.62
6 | COC(=O)c1ccc(NC2CCN(CC(F)(F)F)C2=O)cc1C (centres undefined) | 2.79
7 | CCc1nc(CN2CCCN(C(=O)c3ccccc3)CC2)cs1 | 7.41
8 | Cc1nn(-c2ccccc2)c(C)c1CNC(=O)NC1CC1 | 7.59
9 | Cc1nc2n(n1)CC(NCc1c(Cl)ccc3cccnc13)CC2 (centres undefined) | 0.0383
10 | Cc1noc(CCNC(=O)NCC(=O)NCc2ccccc2)n1 | 5.24
11 | Cc1nnc(NCC(c2ccco2)N(C)C)c(C#N)c1C (centres undefined) | -3.01
12 | Cc1nn(CN(CC(C)C)C2CC2)c(=O)c2noc(C)c12 | -3.39
13 | CC(C)c1nnc2n1CCN(Cc1csc(-c3cnn(C)c3)n1)C2 | -2.17
14 | CCN(C(=O)c1cnc(-c2ccc3c(c2)OCO3)s1)C1CC1 | -0.839
15 | O=C(Nc1ccnc2ccnn12)c1ccc(NC2CC2)nc1 | 5.14
16 | Cc1cccc(C(=O)Nc2ccc(OC3CCOCC3)c(C)c2)n1 | -8.99
17 | Cc1nc(CNc2ncc(Br)cn2)n[nH]1 | -3.47

Row | SMILES | cytotoxicity at 10 µM [%]
18 | O=C(Nc1ccc2c(c1)OC1(CCCC1)O2)c1ccc(=O)[nH]n1 | 0.887
19 | CCN1CCN(CC(O)c2cc(Cl)ccc2Cl)CC1 (centres undefined) | 0.388
20 | Cc1cc(CS(=O)(=O)NC2CCCc3ccccc32)on1 (centres undefined) | -1.57
21 | Cc1cc(C(=O)N2CCCC(Cn3cc(C4CC4)nn3)C2)nc(C)n1 (centres undefined) | -0.916
22 | CC[C@@H](NC(C)=O)C(=O)NCc1cccnc1Oc1ccccc1OC | -3.06
23 | COc1ccccc1OCc1cc(C(=O)N2CCOCC2CO)n[nH]1 (centres undefined) | -3.94
24 | COC1CCCOC12CCN(C(=O)NCCc1cccs1)CC2 (centres undefined) | 1.03
25 | CCc1ccc(-c2cn3c(C(=O)N[C@H](C(N)=O)[C@@H](C)O)csc3n2)cc1 | 7.69
26 | CCNc1ccnc(-c2ccnc3c2ccn3C)n1 | 11.2
27 | FC(F)(F)CCc1ncnn1-c1ccc2c(c1)OCO2 | -3.55
28 | COc1cc2c(cc1C(=O)N1CC(c3ccncc3)C1)CCC2 | 0.545
29 | Cc1cc(C)nc(CNC(=O)C(c2cccnc2)N2CCOCC2)n1 (centres undefined) | -1.43
30 | Cc1ccc2cc(C(=O)N3CCCC3Cn3cccn3)[nH]c2c1 (centres undefined) | -7.39
31 | O=C(OCC1CCCN1)c1cccc(NC(=O)c2ccco2)c1 (centres undefined) | -6.66
32 | CN1[C@@H]2CC[C@H]1CN(C(=O)c1nnc3n1CCCC3)CC2 | -10.6
33 | CCCN1C[C@@H]2CC[C@H]1CN(C(=O)Cn1c(C)cc(C)nc1=O)C2 | -4.57
34 | Cc1c(C)c2c(c(C)c1O)CC[C@](C)(C(=O)O)O2 [(R)-TROLOX] | -1.69
